# Columns and labels:
# [1] = AUClast in Sprague-Dawley rat at 1 mg/kg, iv measured upto 24 hrs by LC/MS-MS analysis; assay type: ADME, organism-based; parameters: dose 1 mg/kg, time < 24 hr, route intravenous; details: in vivo
# [2] = AUClast in Beagle dog at 1 mg/kg, iv administered as infusion for 15 mins by LC/MS-MS analysis; assay type: ADME, organism-based, Canis lupus familiaris; parameters: dose 1 mg/kg, time 0 - last, route intravenous; details: in vivo
# [3] = Cmax in Sprague-Dawley rat at 10 mg/kg, po measured upto 24 hrs by LC/MS-MS analysis; assay type: ADME, organism-based; parameters: dose 10 mg/kg, route oral; details: in vivo
# [4] = Drug concentration in brain of formalin-induced C57BL/6 mouse model of nociceptive pain at 30 mg/kg, po administered 30 mins before formalin stimulation and measured after 40 mins
# [5] = Metabolic stability in mouse liver microsomes assessed as metabolic rate at 1 uM preincubated for 5 mins followed by NADPH addition and measured up to 30 mins by LC/MS-MS analysis; assay type: ADME, Microsome; details: 0.5 h
# [6] = Half life in BALB/c mouse at 1 mg/kg, iv measured upto 24 hrs by LC/MS-MS analysis; assay type: ADME, organism-based; details: in vivo
# [7] = Apparent permeability across apical to basolateral side in human Caco2 cells; assay type: ADME, cell-based; details: Caco-2
# [8] = Cmax in BALB/c mouse at 10 mg/kg, po measured upto 24 hrs by LC/MS-MS analysis; assay type: ADME, organism-based; parameters: dose 10 mg/kg, route oral; details: in vivo
# [9] = AUClast in BALB/c mouse at 1 mg/kg, iv measured upto 24 hrs by LC/MS-MS analysis; assay type: ADME, organism-based; parameters: time < 24 hr, dose 1 mg/kg, route intravenous; details: in vivo
# [10] = Half life in Beagle dog at 1 mg/kg, iv administered as infusion for 15 mins by LC/MS-MS analysis; assay type: ADME, organism-based, Canis lupus familiaris; details: in vivo
# [11] = Volume of distribution at steady state in Sprague-Dawley rat at 1 mg/kg, iv measured upto 24 hrs by LC/MS-MS analysis; assay type: ADME, organism-based; details: in vivo, read-out: Vdss
# [12] = Oral bioavailability in Sprague-Dawley rat at 10 mg/kg measured upto 24 hrs by LC/MS-MS analysis; assay type: ADME, organism-based; details: in vivo
# Outline: (§1)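 Pharmacokinetics were run with an IV dose of 1 mg/kg and a PO dose of 10 mg/kg. Parameters reported were AUClast, Cmax, CL, T1/2, Vss and %F.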
# [13] = AUClast in Sprague-Dawley rat at 10 mg/kg, po measured upto 24 hrs by LC/MS-MS analysis; assay type: ADME, organism-based; parameters: time < 24 hr, dose 10 mg/kg, route oral; details: in vivo
# [14] = Cmax in BALB/c mouse at 1 mg/kg, iv measured upto 24 hrs by LC/MS-MS analysis; assay type: ADME, organism-based; parameters: dose 1 mg/kg, route intravenous; details: in vivo
# [15] = Clearance in Beagle dog at 1 mg/kg, iv administered as infusion for 15 mins by LC/MS-MS analysis; assay type: ADME, organism-based, Canis lupus familiaris; details: in vivo
# [16] = Metabolic stability in dog liver microsomes assessed as metabolic rate at 1 uM preincubated for 5 mins followed by NADPH addition and measured up to 30 mins by LC/MS-MS analysis; assay type: ADME, Canis lupus familiaris, Microsome; details: 0.5 h
# [17] = Metabolic stability in monkey liver microsomes assessed as metabolic rate at 1 uM preincubated for 5 mins followed by NADPH addition and measured up to 30 mins by LC/MS-MS analysis; assay type: ADME, Macaca mulatta, Microsome; details: rhesus monkey, 0.5 h
# [18] = Oral bioavailability in BALB/c mouse at 10 mg/kg measured upto 24 hrs by LC/MS-MS analysis; assay type: ADME, organism-based; details: in vivo; outline: as §1
# [19] = Cmax in Beagle dog at 1 mg/kg, iv administered as infusion for 15 mins by LC/MS-MS analysis; assay type: ADME, organism-based, Canis lupus familiaris; parameters: dose 1 mg/kg, route intravenous; details: in vivo
# [20] = Clearance in BALB/c mouse at 1 mg/kg, iv measured upto 24 hrs by LC/MS-MS analysis; assay type: ADME, organism-based; details: in vivo
# [21] = Lipophilicity, log D of the compound; assay type: physicochemical; details: octanol/water
# [22] = Volume of distribution at steady state in BALB/c mouse at 1 mg/kg, iv measured upto 24 hrs by LC/MS-MS analysis; assay type: ADME, organism-based; details: in vivo, read-out: Vdss; outline: as §1
# [23] = Half life in Sprague-Dawley rat at 1 mg/kg, iv measured upto 24 hrs by LC/MS-MS analysis; assay type: ADME, organism-based; details: in vivo
# [24] = Clearance in Sprague-Dawley rat at 1 mg/kg, iv measured upto 24 hrs by LC/MS-MS analysis; assay type: ADME, organism-based; details: in vivo
# [25] = Metabolic stability in human liver microsomes assessed as metabolic rate at 1 uM preincubated for 5 mins followed by NADPH addition and measured up to 30 mins by LC/MS-MS analysis; assay type: ADME, Microsome; details: 0.5 h
# [26] = Apparent permeability across basolateral to apical side in human Caco2 cells; assay type: ADME, cell-based; details: Caco-2
# [27] = Cmax in Sprague-Dawley rat at 1 mg/kg, iv measured upto 24 hrs by LC/MS-MS analysis; assay type: ADME, organism-based; parameters: dose 1 mg/kg, route intravenous; details: in vivo
# [28] = Volume of distribution at steady state in Beagle dog at 1 mg/kg, iv administered as infusion for 15 mins by LC/MS-MS analysis; assay type: ADME, organism-based, Canis lupus familiaris; details: in vivo, read-out: Vdss; outline: as §1
# [29] = AUClast in BALB/c mouse at 10 mg/kg, po measured upto 24 hrs by LC/MS-MS analysis; assay type: ADME, organism-based; parameters: dose 10 mg/kg, time < 24 hr, route oral; details: in vivo
# [30] = Metabolic stability in rat liver microsomes assessed as metabolic rate at 1 uM preincubated for 5 mins followed by NADPH addition and measured up to 30 mins by LC/MS-MS analysis; assay type: ADME, Microsome; details: 0.5 h
# [31] = Unbound drug concentration in plasma of formalin-induced C57BL/6 mouse model of nociceptive pain at 3 mg/kg, po administered 30 mins before formalin stimulation and measured after 40 mins; assay type: ADME, organism-based; details: in vivo
# Outline: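 Mice were dosed orally at 3 mg/kg 30 min before formalin challenge. Nociceptive behaviour was scored at 0–5 min (phase I) and 10–40 min (phase II). Plasma was collected at the end of the study, and the unbound drug concentration was determined.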
# [32] = AUClast in female cynomolgus monkey at 150 mg/kg, po; assay type: ADME, organism-based, Macaca fascicularis; parameters: dose 150 mg/kg, time 0 - last, route oral; details: in vivo
# [33] = Cmax in male cynomolgus monkey at 150 mg/kg, po; assay type: ADME, organism-based, Macaca fascicularis; parameters: dose 150 mg/kg, route oral; details: in vivo
# [34] = Drug concentration in brain of formalin-induced C57BL/6 mouse model of nociceptive pain at 30 mg/kg, […]; assay type: ADME, organism-based; details: po
# [35] = AUClast in male cynomolgus monkey at 150 mg/kg, po; assay type: ADME, organism-based, Macaca fascicularis; parameters: dose 150 mg/kg, route oral, time 0 - last; details: in vivo
# [36] = Tmax in male cynomolgus monkey at 150 mg/kg, po; assay type: ADME, organism-based, Macaca fascicularis; details: in vivo
# Outline: (§2)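 Cynomolgus monkeys, 3 male and 3 female, were given a single oral gavage dose of 150 mg/kg. Animals were watched for emesis. Tmax was recorded separately for males and females.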
# [37] = Cmax in female cynomolgus monkey at 150 mg/kg, po; assay type: ADME, organism-based, Macaca fascicularis; parameters: dose 150 mg/kg, route oral; details: in vivo
# [38] = Tmax in female cynomolgus monkey at 150 mg/kg, po; assay type: ADME, organism-based, Macaca fascicularis; details: in vivo; outline: as §2
# [39] = Bioavailability in Beagle dog at 1 mg/kg, iv administered as infusion for 15 mins followed by compound washout and subsequent compound dosing at 5 mg/kg, po measured up to 24 hrs by LC/MS-MS analysis; assay type: ADME, organism-based, Canis lupus familiaris; details: in vivo
# [40] = Cmax in Beagle dog at 1 mg/kg, iv administered as infusion for 15 mins followed by compound washout and subsequent compound dosing at 5 mg/kg, po measured up to 24 hrs by LC/MS-MS analysis; assay type: ADME, organism-based, Canis lupus familiaris; details: in vivo
# [41] = AUClast in Beagle dog at 1 mg/kg, iv administered as infusion for 15 mins followed by compound washout and subsequent compound dosing at 5 mg/kg, po measured up to 24 hrs by LC/MS-MS analysis; assay type: ADME, organism-based, Canis lupus familiaris; details: in vivo
Structure (SMILES),AUC(0-t) at 24 h [1] [µM·h],Cmax [3] [µM],Drug metabolism [5] [nmol/min/mg],half-life [6] [h],Cmax [8] [µM],AUC(0-t) at 24 h [9] [µM·h],Vd [11] [L/kg],bioavailability [12] [%],AUC(0-t) at 24 h [13] [µM·h],Cmax [14] [µM],Drug metabolism [16] [nmol/min/mg],Drug metabolism [17] [nmol/min/mg],bioavailability [18] [%],logD [21],Vd [22] [L/kg],half-life [23] [h],Drug metabolism [25] [nmol/min/mg],Cmax [27] [µM],AUC(0-t) at 24 h [29] [µM·h],Drug metabolism [30] [nmol/min/mg],further results
O=S(=O)(Nc1ncccn1)c1ccc2c(c1)OCC[C@@H]2c1ccc(C(F)(F)F)cc1N1CCOCC1,5.9,2.1,0.16,4.3,9.6,12,1.2,31,19,2,0.02,0.03,50,2.7,0.81,2.8,0.02,2.1,62,0.02,AUC(0-t) at 0.25 h [2]: 48 µM·h; brain concentration at 40 min [4]: < 1 µM; Papp A→B [7]: 37.6 ×10⁻⁶ cm/s; half-life [10]: 11 h; clearance [15]: 0.5 mL/min/kg; Cmax [19]: 4.9 µM; clearance [20]: 2.5 mL/min/kg; clearance [24]: 5.1 mL/min/kg; Papp B→A [26]: 25.4 ×10⁻⁶ cm/s; Vd [28]: 0.5 L/kg
Cn1nccc1-c1cc(C(F)(F)F)ccc1[C@H]1CCc2cc(S(=O)(=O)Nc3ncccn3)ccc21,7.9,10.9,0.03,2.8,18,8.5,1,58,46,2,0.02,0.03,99,2.4,0.8,2.7,0.03,2.5,84,0.04,Cp(f) [31]: 0.343 µM; AUC(0-t) [32]: 601 µM·h; Cmax [33]: 66 µM; Papp A→B [7]: 31.5 ×10⁻⁶ cm/s; concentration at 40 min [34]: 2.1 µM; AUC(0-t) [35]: 684 µM·h; Tmax [36]: 2 h; clearance [20]: 3.3 mL/min/kg; clearance [24]: 4.9 mL/min/kg; Cmax [37]: 69 µM; Tmax [38]: 1.5 h; Papp B→A [26]: 36.7 ×10⁻⁶ cm/s
O=S(=O)(Nc1ncccn1)c1ccc2c(c1)OCC[C@@H]2c1ccc(C(F)(F)F)cc1-c1ccc(F)nc1,15,6.6,0,3.2,17,12,1.2,74,111,2,0.03,0.01,> 100,2.8,0.8,9.8,0,1.7,171,0,bioavailability [39]: 78%; AUC(0-t) at 0.25 h [2]: 70 µM·h; Papp [7]: 41.8 ×10⁻⁶ cm/s; half-life [10]: 24 h; Cmax [40]: 14 µM; clearance [15]: 0.3 mL/min/kg; AUC(0-t) [41]: 218 µM·h; Cmax [19]: 5.7 µM; clearance [20]: 2.6 mL/min/kg; clearance [24]: 2 mL/min/kg; Papp [26]: 33.4 ×10⁻⁶ cm/s; Vd [28]: 0.5 L/kg
Cc1ccc(-c2cc(C(F)(F)F)ccc2[C@H]2CCOc3cc(S(=O)(=O)Nc4ncccn4)ccc32)cn1,5.5,19,0.04,1.5,18,7.6,0.8,> 100,112,3,0.02,0.02,83,2.3,0.6,1.9,0,2.6,63,0.02,bioavailability [39]: 51%; AUC(0-t) at 0.25 h [2]: 19 µM·h; brain concentration at 40 min [4]: < 1 µM; Papp A→B [7]: 39.5 ×10⁻⁶ cm/s; half-life [10]: 2.5 h; Cmax [40]: 8.5 µM; AUC(0-t) [41]: 50 µM·h; Cmax [19]: 6.5 µM; Papp B→A [26]: 36.8 ×10⁻⁶ cm/s; Vd [28]: 0.4 L/kg
Cn1nccc1-c1cc(C(F)(F)F)ccc1[C@H]1CCOc2cc(S(=O)(=O)Nc3ncccn3)ccc21,11,13,0,4.2,15,12,0.9,100,114,2,0.01,0.02,89,3.7,0.9,4.2,0,2.2,107,0.01,bioavailability [39]: 40%; Cp(f) [31]: 0.728 µM; AUC(0-t) at 0.25 h [2]: 59 µM·h; Papp A→B [7]: 28 ×10⁻⁶ cm/s; half-life [10]: 7.8 h; Cmax [40]: 10 µM; clearance [15]: 0.5 mL/min/kg; AUC(0-t) [41]: 117 µM·h; Cmax [19]: 6.9 µM; clearance [20]: 2.7 mL/min/kg; clearance [24]: 3 mL/min/kg; Papp B→A [26]: 26.8 ×10⁻⁶ cm/s; Vd [28]: 0.3 L/kg

# Reference: ChEMBL document CHEMBL4627393, “Discovery of Potent, Selective, and State-Dependent NaV1.7 Inhibitors with Robust Oral Efficacy in Pain Models: Structure-Activity Relationship and Optimization of Chroman and Indane Aryl Sulfonamides” (J Med Chem, 2020)
